Measured values published in ChEMBL document CHEMBL2169747, “Synthesis and biological properties of highly sequence-specific-alkylating N-methylpyrrole-N-methylimidazole polyamide conjugates” (J Med Chem, 2012).

Columns and labels:
Assay type in all cases: functional
A549 [1] = test: Downregulation of EPM2A gene expression in human A549 cells at 26 nM after 12 hrs by microarray analysis relative to control
How it was run: (§1)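 A549 cells, 4 × 10^5 per 60 mm dish, were exposed to conjugate for 12 h in medium with 0.1% DMSO; vehicle control was 0.1% DMSO. Whole human genome (~25 000 genes) expression was profiled by microarray and expression compared with the control.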

A549 [2] = test: Upregulation of RRAD gene expression in human A549 cells at 26 nM after 12 hrs by microarray analysis relative to control
How it was run: (§2)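 4 ×10^5 A549 cells seeded per 60 mm dish and treated 12 h with conjugate (21, 26, 34 or 100 nM) in medium; control medium contained 0.1% DMSO, with conjugates added as 0.1% DMSO solutions. Whole human genome (~25 000 genes) expression profiled by microarray against the DMSO control. A549 culture: RPMI-1640 with 10% heat-inactivated FBS, penicillin/streptomycin, 37 °C, 5% CO2.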

A549 [3] = test: Upregulation of SPESP1 gene expression in human A549 cells at 26 nM after 12 hrs by microarray analysis relative to control; how it was run: as §2
A549 [4] = test: Downregulation of MYCBP2 gene expression in human A549 cells at 26 nM after 12 hrs by microarray analysis relative to control; how it was run: as §1
A549 [5] = test: Downregulation of NP_940865.1 gene expression in human A549 cells at 26 nM after 12 hrs by microarray analysis relative to control
How it was run: (§3)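 A549 cells (RPMI-1640, 10% heat-inactivated FBS, penicillin/streptomycin, 37 °C, 5% CO2) seeded at 4 × 10^5 per 60 mm dish. Exposed 12 h to conjugate at 21, 26, 34 or 100 nM in medium with 0.1% DMSO, against 0.1% DMSO control. Whole-genome (~25 000 genes) expression profiled by microarray.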

A549 [6] = test: Upregulation of BBC3 gene expression in human A549 cells at 26 nM after 12 hrs by microarray analysis relative to control; how it was run: as §3
A549 [7] = test: Upregulation of GDF15 gene expression in human A549 cells at 26 nM after 12 hrs by microarray analysis relative to control; how it was run: as §2
A549 [8] = test: Downregulation of SIPA1L1 gene expression in human A549 cells at 34 nM after 12 hrs by microarray analysis relative to control; how it was run: as §3
A549 [9] = test: Downregulation of GTDC1 gene expression in human A549 cells at 34 nM after 12 hrs by microarray analysis relative to control; how it was run: as §1
A549 [10] = test: Downregulation of LAMA2 gene expression in human A549 cells at 34 nM after 12 hrs by microarray analysis relative to control; how it was run: as §1
A549 [11] = test: Downregulation of NP_115632.1 gene expression in human A549 cells at 34 nM after 12 hrs by microarray analysis relative to control; how it was run: as §1

Row | Structure (SMILES) | fold change (FC) (A549 [1]) | fold change (FC) (A549 [2]) | fold change (FC) (A549 [3]) | fold change (FC) (A549 [4]) | fold change (FC) (A549 [5]) | fold change (FC) (A549 [6]) | fold change (FC) (A549 [7]) | fold change (FC) (A549 [8]) | fold change (FC) (A549 [9]) | fold change (FC) (A549 [10]) | fold change (FC) (A549 [11])
1 | CC(=O)Nc1cn(C)c(C(=O)Nc2cc(C(=O)Nc3cc(C(=O)NCCC(=O)Nc4cc(C(=O)NCCCC(=O)Nc5cc(C(=O)NCCC(=O)Nc6cn(C)c(C(=O)Nc7ccc8[nH]c(C(=O)N9CC(CCl)c%10c9cc(O)c9ccccc%109)cc8c7)n6)n(C)c5)n(C)c4)n(C)c3)n(C)c2)n1 (racemic) | 0.353 | 6 | 11 | 0.338 | 0.322 | 9.4 | 5.5 |  |  |  | 
2 | CC(=O)Nc1cn(C)c(C(=O)Nc2cn(C)c(C(=O)Nc3cc(C(=O)NCCC(=O)Nc4cc(C(=O)NCCCC(=O)Nc5cn(C)c(C(=O)NCCC(=O)Nc6cn(C)c(C(=O)Nc7ccc8[nH]c(C(=O)N9CC(CCl)c%10c9cc(O)c9ccccc%109)cc8c7)n6)n5)n(C)c4)n(C)c3)n2)n1 (racemic) |  |  |  |  |  |  |  | 0.309 | 0.307 | 0.3 | 0.273
